In the library only some 2.8% were active in any assay of this set; here they are far more common.
MC4R ag barr: activates human MC4R beta-arrestin recruitment. activation, % at 8.9 µM. U2OS MC4R beta-arrestin complementation, luminescence; percent of melanotan II response, DMSO zero. 360,000 tested, 0.98% active;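 active means activation above a per-plate cutoff, the mean activation of sample wells on that plate plus 3 SD, cut at about 8% in these data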
EBI2 antag: EBI2 (human) antagonism | EBI2 beta-arrestin recruitment, luminescence, 7a,25-OHC stimulated | inhibition, % at 5 µM | 360,000 tested, 0.81% active; in the data active means inhibition above about 38%;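 further: enzyme fragment complementation signal reports receptor beta-arrestin coupling in cells; 0% = agonist plus DMSO wells and 100% = wells without agonist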
Target sequence (P32249 whole entry, looked up, the tested form may be a part): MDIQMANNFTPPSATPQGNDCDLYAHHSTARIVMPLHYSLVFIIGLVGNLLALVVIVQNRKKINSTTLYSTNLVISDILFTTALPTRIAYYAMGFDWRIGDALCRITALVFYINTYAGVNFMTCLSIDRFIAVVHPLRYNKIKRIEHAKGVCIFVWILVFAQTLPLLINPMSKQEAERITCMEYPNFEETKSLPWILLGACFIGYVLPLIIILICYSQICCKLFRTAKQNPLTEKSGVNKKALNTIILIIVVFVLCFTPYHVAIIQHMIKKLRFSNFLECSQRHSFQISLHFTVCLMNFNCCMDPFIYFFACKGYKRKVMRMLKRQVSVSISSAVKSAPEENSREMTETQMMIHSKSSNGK
MC4R antag cAMP: antagonists of human melanocortin 4 receptor (MC4R). P32245. MC4R-expressing cells, MTII-stimulated cAMP, LANCE TR-FRET. inhibition, % at 6.5 µM. 360,000 tested, 0.48% active;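 active means inhibition above its plate's cutoff, the mean of tested wells on that plate plus 3 SD, cut at about 29% in these data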;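 further: 0% = Melanotan II alone and 100% = Melanotan II plus saturating MCL0020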
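Assay system: human MC4R-expressing U2OS cells; reagent: Melanotan II stimulation of cells; dosing: 6.5 µM single dose; timing: compound 30 min, challenge 1 h, detection 1 h; signal: TR-FRET cAMP assay; replicates: one well per compound, no replicates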
m5-HT2A agonist: activates the mouse 5-HT2A serotonin receptor; P35363; CHO-K1 mHTR2A beta-arrestin complementation, luminescence; percent of 30 µM serotonin response; activation, % at 7.6 µM; 360,000 tested, 0.66% active; AID 624169;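 active means activation above a run cutoff, the mean activation of all tested compounds plus 3 SD, cut at about 14% in these data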;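 further: 0% = plate median of compound wells and 100% = 30 µM serotonin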
EBI2 conf: confirmation of human EBI2 receptor antagonists; AID 651997; EBI2 beta-arrestin luminescence, 7a,25-OHC antagonism; inhibition, % at 5 µM; 2,400 tested, 29% active; shares compounds with EBI2 antag;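 active means inhibition of at least 50%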
EBI2 ag: activates EBI2, counter-screen for EBI2 antagonists. shares compounds with EBI2 antag. EBI2-expressing cells, agonist mode, luminescence, 60 min; 0% vehicle, 100% 7α,25-dihydroxycholesterol control. activation, % at 5 µM. 2,400 tested, under 10 active. AID 652000;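 active means activation of at least 50%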
bGal counter: beta-galactosidase inhibition counter-screen; shares compounds with EBI2 antag; inhibition, % at 5 µM; 2,400 tested, 1% active; purified beta-galactosidase, luminescent Galacton Star, 15 min;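 active means replicate-average signal at least 3 plate SD below neutral wells, shown as high inhibition, flagging enzyme-inhibiting false positives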;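 further: 0% = DMSO wells with enzyme and 100% = wells lacking enzyme; higher means stronger loss of beta-gal luminescence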
The depositor's hits bear a star; · = not tested or not shown.

SMILES | MC4R ag barr | EBI2 antag | MC4R antag cAMP | m5-HT2A agonist | EBI2 conf | EBI2 ag | bGal counter
C[C@]12c3[nH]c4ccc(Cl)cc4c3CCN1C(=O)[C@@H](CC(=O)NCCN1CCOCC1)C[C@@H]2C(=O)N1CCOCC1 | 0 | 1 | -4 | 3 | · | · | ·
CCc1ccc(NCc2cc3c(C)nn(-c4ccccc4)c3[nH]c2=O)cc1 | 1 | 8 | 10 | -7 | · | · | ·
Cc1c(C(=O)N2CCOCC2)c(S(=O)(=O)Nc2ccccc2F)c(C)n1C | -1 | -1 | 4 | -2 | · | · | ·
CC(NC(=O)/C=C/c1ccc(Br)cc1)c1ccc(Cl)cc1 (configuration not stated) | 2 | 54* | 15 | -3 | 31 | 0 | -8
Nc1c(Cl)ncnc1N/N=C/c1ccc2ccccc2n1 | -5 | 62* | -6 | -7 | 84* | -2 | 11
COc1cccc(-c2nc3nc(C)cc(C)n3c2NC2CCCC2)c1 | · | 1 | · | 6 | · | · | ·
C=CCOc1ccc(/C=C2\SC(N3CCCCC3)=NC2=O)cc1 | 1 | 57* | -1 | 1 | 43 | 1 | 9
Cc1ccc(O)c(C(=O)CC(=O)c2ccccc2Cl)c1 | 4 | 4 | 0 | -3 | · | · | ·
NS(=O)(=O)c1ccc(-c2ccc(/C=C3\C(=O)Nc4cc(Cl)ccc43)o2)cc1 | -1 | 14 | 3 | 1 | · | · | ·
Cc1ccc(C2CC(c3ccc(Cl)cc3)=NNC2=O)cc1 (configuration not stated) | 0 | 50* | 2 | -4 | 44 | 0 | 8
O=C(CSc1ccc(Br)cc1)Nc1ccccc1Oc1ccccc1 | -1 | 54* | 7 | -1 | 21 | 0 | -14
CN(C(=O)c1ccc(=O)n(Cc2ccc(Cl)cc2)c1)c1ccccc1 | -1 | 56* | 10 | -1 | 36 | -1 | -14
COc1ccc(C2CCCCCN2C(=O)C2CCN(S(=O)(=O)c3ccc(C)cc3)CC2)cc1 (configuration not stated) | 1 | 3 | -1 | -4 | · | · | ·
O=C(CN1CCC(n2nnc3cc(C(F)(F)F)ccc32)CC1)NCc1cccs1 | -2 | 58* | 1 | -6 | 37 | 1 | 8
O=C(Nc1ccccc1)c1ccc(-c2ccc(Br)cc2)o1 | 1 | 0 | 12 | 2 | · | · | ·
Cc1nc(N/N=C/c2ccc(O)cc2)c2cnn(-c3ccccc3)c2n1 | -2 | 53* | -31 | 0 | 28 | -1 | -7
COc1ccc(Br)cc1CN(C)C(C)C(=O)Nc1cc([N+](=O)[O-])ccc1OC (configuration not stated) | 1 | 40* | 22 | -2 | 13 | 1 | 0
Cc1cccc(NC(=O)[C@H](Cc2ccccc2)NC(=O)OCc2ccccc2)c1 | 3 | -4 | 7 | 8 | · | · | ·
C[C@@H]1CN([C@H](C)CO)C(=O)c2cccc(NC(=O)NC3CCCCC3)c2O[C@@H]1CN(C)C(=O)Nc1ccc(C(F)(F)F)cc1 | -2 | 72* | 12 | 8 | 46 | -1 | -11
CC(=O)Nc1ccc(NC(=O)c2cc([N+](=O)[O-])cc([N+](=O)[O-])c2)cc1 | -2 | -6 | -5 | 1 | · | · | ·
Cc1ccc(SCc2[nH]nc3c2C(c2cccnc2)C(C#N)=C(N)O3)cc1 (configuration not stated) | 0 | 5 | 8 | -4 | · | · | ·
CCOc1cc(CNc2ccccc2)cc(Br)c1OCc1ccc(F)cc1 | 4 | 49* | 4 | 0 | 14 | 0 | 3
O=C(Nc1cc(C(F)(F)F)ccc1N1CCOCC1)c1ccc2ccccc2n1 | -1 | 44* | 3 | -3 | 31 | 1 | 10
CC1CCc2c(sc3ncnc(NCCCOC(C)C)c23)C1 (configuration not stated) | -1 | 45* | -10 | -3 | 33 | 0 | 1
COc1cccc(CN(C)C[C@H]2OCc3cnnn3CCCC(=O)N([C@@H](C)CO)C[C@@H]2C)c1 | 0 | -11 | 7 | -3 | · | · | ·
SMILES | MC4R ag barr | EBI2 antag | MC4R antag cAMP | m5-HT2A agonist | EBI2 conf | EBI2 ag | bGal counter
COc1cccc(CNC[C@H]2O[C@@H](n3ccc(N)nc3=O)[C@H](O)[C@@H]2O)c1OCc1ccc(F)cc1Cl | -1 | -5 | 7 | 5 | · | · | ·
O=C(Nc1ccc(S(=O)(=O)Nc2ncccn2)cc1)c1ccc(Br)cc1 | 0 | -3 | 7 | -1 | · | · | ·
CCN1/C(=C\c2ccc3cc(C)ccc3[n+]2CC)Sc2cc(C)c(C)cc21 | 3 | -4 | 0 | 1 | · | · | ·
Cc1ccc(S(=O)(=O)N2CCN(C(=O)c3cc4c(s3)CCCC4)CC2)c(C)c1 | 1 | 68* | 4 | -1 | 34 | -1 | -11
Cc1cccc(C)c1NC(=O)C1c2ccccc2OCC(=O)N1Cc1ccc2c(c1)OCO2 (configuration not stated) | · | 6 | · | 1 | · | · | ·
COCCn1c(=NC(=O)c2ccc(S(=O)(=O)N3CCc4ccccc4C3)cc2)sc2cc(S(N)(=O)=O)ccc21 | -3 | 9 | 5 | 3 | · | · | ·
CC1(C(=O)O)CCCN1C(=O)c1cccc(C(F)(F)F)c1 (configuration not stated) | -2 | 0 | 1 | 8 | · | · | ·
O=C1C=C(c2ccc3[nH]ccc3c2)C[C@@H](c2ccc(F)cc2)C1 | 7 | 52* | 22 | -3 | 62* | 0 | 11
Cc1cc(C)c(S(=O)(=O)Nc2ccc(N(C)C)cc2)c(C)c1-n1cnnn1 | 0 | 65* | 7 | 1 | 33 | 2 | 3
CCOc1ccc(C(=O)N2CCCN(C(=O)c3ccc(OCC)cc3)CC2)cc1 | -1 | 45* | 2 | 3 | 39 | 4 | 1
COc1ccc(CCC(=O)N2CCN(S(=O)(=O)c3ccc(C)cc3)CC2)cc1 | -1 | 49* | 9 | 11 | 21 | 1 | 4
Cc1ccc(C2=NS(=O)(=O)N(C)C(C(=O)NC(C)c3ccccc3)=C2)cc1 (configuration not stated) | -1 | 40* | 2 | -4 | 19 | 1 | 5
CCCC1NC(=O)c2cc3ccccc3cc2-n2c1nc1ccc(C)cc1c2=O (configuration not stated) | 2 | 57* | 16 | 1 | 44 | 2 | 7
CCOc1ccc(/C=C/C(=O)c2ccccc2)cc1 | 0 | 10 | 4 | -2 | · | · | ·
Cc1cc(C)c(OCC(=O)N2CCN(c3ncc(C(F)(F)F)cc3Cl)CC2)c(C)c1 | 0 | 9 | 5 | 2 | · | · | ·
COc1ccc(N2CC(C(=O)Nc3ccc(N4CCOCC4)cc3)CC2=O)cc1 (configuration not stated) | -1 | -11 | 5 | 0 | · | · | ·
CCc1nc2ccc(C(=O)NCCOc3ccc(OC)cc3)cn2c1N(C)Cc1ccc(OC)cc1 | 2 | 62* | 8 | -7 | 40 | -1 | -14
CCCCn1c2ccccc2c2nnc(SCCN3CCCCC3)nc21 | -1 | 49* | -4 | -12 | 13 | -2 | -11

Screening results from PubChem.
